Shown are actives, neighbours in structure and some others; about 3.3% of the full set was active somewhere.
SIAE primary – human SIAE inhibition, primary screen; hit rate 0.69% among 370,000; inhibition, % at 9.66 µM; Q9HAT2; SIAE FP-Rh probe binding, fluorescence polarization;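 active means inhibition above a cutoff: mean of compounds within the control limits plus 3 SD of those, cut at about 17% in these data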;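 further: 0% = plate median of compound wells and 100% = probe without SIAE protein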
PRMT1 inh – inhibitors of human PRMT1; AID 652257; recombinant PRMT1, activity-based probe fluorescence polarization; inhibition, % at 2.79 µM; hit rate 1.3% among 370,000; Q99873;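 active means inhibition above about 21% made by adding two undisclosed values, limit read from the data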
TDP2 inh – blocks human TDP2 phosphodiesterase activity | O95551 | recombinant TDP2, T5PNP hydrolysis, p-nitrophenol absorbance 415 nm | inhibition, % at 12.8 µM | hit rate 0.34% among 370,000 | AID 720702;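 active means inhibition above the mean of all tested compounds plus 3 SD, set per campaign, cut at about 25% in these data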;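 further: 0% = DMSO with enzyme and 100% = buffer with substrate but no TDP2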
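Assay system: Recombinant human TDP2 | Quantity: 120 nM TDP2 per well | Incubation: 2 h at 37 °C | Signal: Epi absorbance | Evaluation: Percent inhibition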
LEDGF integ inh – blocks HIV-1 LEDGF/p75-dependent DNA integration | hit rate 0.64% among 370,000 | AID 743269 | inhibition, % at 3.7 µM | TR-FRET IN-LEDGF/p75 DNA integration, Eu/Cy5;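 active means inhibition above the screen-wide mean plus 3 SD, cut at about 13% in these data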;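 further: signal is the Cy5 over europium emission ratio at 671 and 618 nm; 0% = plate median of compound wells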
MBD2 DNA inh – MBD2-methylated oligo binding inhibition; Q9UBB5; TR-FRET, MBD2 binding to methylated oligonucleotide; inhibition, % at 4.4 µM; hit rate 0.31% among 370,000; in the data active means inhibition above about 13%
Target sequence (Q9UBB5 whole entry, looked up): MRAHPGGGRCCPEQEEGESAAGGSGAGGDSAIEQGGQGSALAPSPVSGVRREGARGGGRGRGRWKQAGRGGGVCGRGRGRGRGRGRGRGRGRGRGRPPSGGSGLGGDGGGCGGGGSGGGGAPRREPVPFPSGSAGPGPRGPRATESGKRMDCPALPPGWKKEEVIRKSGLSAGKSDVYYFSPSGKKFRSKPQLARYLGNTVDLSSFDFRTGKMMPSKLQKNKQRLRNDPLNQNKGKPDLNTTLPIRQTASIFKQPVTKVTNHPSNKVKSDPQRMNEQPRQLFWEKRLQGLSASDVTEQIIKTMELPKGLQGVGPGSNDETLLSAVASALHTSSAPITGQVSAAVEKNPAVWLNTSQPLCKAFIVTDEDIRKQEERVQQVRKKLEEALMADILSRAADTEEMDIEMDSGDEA
UHRF1 binding – blocks human UHRF1 binding to methylated DNA; Q96T88; UHRF1 binding to methylated oligo, TR-FRET; inhibition, % at 4.4 µM; hit rate 0.75% among 370,000; in the data active means inhibition above about 21%;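 further: UHRF1 SRA domain binding a hemimethylated CpG hairpin DNA probe; 0% = median of test compound wells and 100% = reference inhibitor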
* hit, by the source's call.

SMILES	SIAE primary	PRMT1 inh	TDP2 inh	LEDGF integ inh	MBD2 DNA inh	UHRF1 binding
CCOC(=O)C1(Cc2ccccc2)CCN(Cc2ccnc3ccccc23)CC1	2	6	-2	2	-3	2
CCCCCNC(=O)C(c1cccc2ccccc12)n1c(=O)c(-c2ccccc2)nc2ccccc21 (stereo not given)	-6	-2	0	1	-1	74*
COc1ccc(/C=N/OCC(=O)N=Nc2c(O)[nH]c3ccc(Br)cc23)cc1	0	-2	-3	0	6	21*
CCN1/C(=C/c2ccc3cc(C)ccc3[n+]2C)Sc2ccc3sccc3c21	-66	-1	2	4	5	41*
COc1ccc(N(CC(=O)Nc2ccc(OC)c(OC)c2)S(=O)(=O)c2ccccc2)cc1Cl	3	-3	-16	6	1	7
Cc1[nH]n(-c2ccccc2)c(=O)c1C(C[N+](=O)[O-])c1ccc(Br)cc1 (stereo not given)	8	2	22	-1	-2	-5
CCOC(=O)N1CCC(N2C(=O)c3ccccc3C2Nc2ccc3c(C)cc(=O)oc3c2)CC1 (stereo not given)	-6	-4	-1	-1	1	33*
c1ccc(-c2cc(NCCN3CCCCC3)c3ccccc3n2)cc1	-5	-3	0	-2	13	21*
Cn1nc(CC(=O)Nc2ncc(Br)s2)c2ccccc2c1=O	-7	-4	0	-1	7	22*
Cc1cccc(OC(C)CCN2CCC(C(O)(c3ccccc3)c3ccccc3)CC2)c1 (stereo not given)	0	0	-2	-3	0	-1
O=C(N/N=C/c1ccc(N2CCOCC2)s1)c1ccc(O)cc1	-1	0	-7	-1	-2	-5
Brc1ccc(-c2nn3c(-c4ccccc4)nnc3s2)cc1	0	0	-6	-1	-2	-5
COc1ccc(C(=O)OCCN(C)C2CN(Cc3cn(Cc4ccccc4Cl)nn3)S(=O)(=O)C2)cc1OC (stereo not given)	2	2	4	1	0	3
COc1ccc(CCNC(=O)CNS(=O)(=O)c2ccc(N(C)C)c([N+](=O)[O-])c2)cc1OC	5	5	6	-6	-2	-1
O=C(Nc1ncc([N+](=O)[O-])s1)c1cccs1	-1	6	-16	-1	-1	2
CC1CN(S(=O)(=O)c2cccc(C(=O)NCc3ccccn3)c2)CC(C)O1 (stereo not given)	-3	3	3	1	3	28*
N#C/C(=C/c1ccc(-c2ccc(S(N)(=O)=O)cc2)o1)C(=O)Nc1ccccc1	-18	3	0	0	-3	1
COC(=O)[C@H](C(C)C)N1Cc2nnn(Cc3ccccc3)c2-c2ccccc2S1(=O)=O	9	-4	-11	3	2	-1
C#CCNC(=O)C[C@@H]1C(=O)N(Cc2ccc(OC)cc2)C2=CCN(C(=O)OC(C)(C)C)C[C@]21C(=O)OCC	3	-1	-3	-1	-2	1
CC(=O)CC[C@@H]1CC[C@]2(CCCN(C(=O)c3ccccc3)C2)O1	-4	0	7	0	3	-1
CCN(CC)C(=O)c1cccc(-c2csc(C(O)c3ccccc3)n2)c1 (stereo not given)	3	1	-3	0	9	22*
COCCCNC(=S)N1CCN(c2nc(-c3ccc(F)cc3)cs2)CC1	3	2	-4	2	6	65*
CCOC(=O)C1=C(C)N=c2s/c(=C\c3ccc(OCC(=O)O)cc3)c(=O)n2C1c1ccc(OC(C)C)cc1 (stereo not given)	-67	30*	5	4	-3	0
CCN(CC)c1ccc(C(=S)N2CCN(c3ccccc3)CC2)cc1	6	1	16	0	7	21*
O=C(COC(=O)c1ccccc1)Nc1cccc(S(=O)(=O)NC2=NCCCCC2)c1	-6	-4	5	-3	-3	0
SMILES	SIAE primary	PRMT1 inh	TDP2 inh	LEDGF integ inh	MBD2 DNA inh	UHRF1 binding
C=CCN1C(=O)[C@H](CC(=O)NCc2cccc3ccccc23)[C@@]2(C(=O)OCC)CCCC=C12	-2	6	-5	4	-2	1
COC(=O)[C@]12C[C@H](CC(=O)NCc3ccc(C)o3)C(=O)N(CCC3=CCCCC3)C1=C[C@H](C1CCCC1)O[C@@H]2C	2	10	-2	-2	1	2
CCc1c(-c2cccc(OC)c2)ncn1CCc1ccccc1OC	-1	5	1	0	2	1
COc1ccc(NC(=O)c2cccc(S(=O)(=O)N3CCN(c4ccccc4)CC3)c2)c(OC)c1	1	0	4	-1	5	22*
CCN(CC)C(=O)C1=C(C)N(Cc2ccc(OC)cc2)C(=O)C(CC(=O)NCCN2CCOCC2)C1 (stereo not given)	3	-1	-8	4	9	22*
CN1CCN(c2ccc3c(c2)Oc2ccccc2CN(Cc2cn(Cc4ccc(C(F)(F)F)cc4)nn2)S3(=O)=O)CC1	0	-4	-10	2	-1	0
O=C(NC1CCCC1)N1CCC(c2nc3ccc(Cl)cc3[nH]2)CC1	0	-2	8	-1	-2	-4
COc1cc2c(cc1OC)C(C)N(C(=O)C1=NN(c3cccc(C)c3)C(=O)CC1)CC2 (stereo not given)	14	2	10	0	10	22*
CC(=O)NCCC(=O)Nc1sc2c(c1-c1nc3ccccc3[nH]1)CCCC2	11	0	-3	-5	-9	-2
COc1ccccc1Cc1c(-c2ccc(Cl)cc2)nc2ccc(C)cn12	1	2	-5	-1	5	21*
Cc1ccc(NC2CCCN(C(=O)CN3C(=O)CSC3=O)C2)cc1C (stereo not given)	7	4	13	2	-6	-2
CN[C@H]1C[C@H]2c3cc(-c4ccccc4C)ccc3CCN2C[C@H]1[C@H](C)O	-1	-4	-13	4	-8	-1
CCOC(=O)CNC(=O)N(C)[C@H]1C[C@H]2c3[nH]c4c(-c5cccc(C)c5)cccc4c3CCN2C(=O)[C@H]1[C@H](C)O	2	1	-3	7	-8	-2
Cc1cc(C)cc(NC(=O)C2(C(=O)C3CC3)CC(c3ccccc3C(F)(F)F)=NO2)c1 (stereo not given)	-1	-4	5	-2	-1	-1
COc1ccc(-c2cc3ccc(OCC(C)=O)cc3oc2=O)cc1	4	-1	8	11	12	23*
CCCC1CCC2(CC1)CCC2OC(=S)Nc1ccc(N(C)C)cc1 (stereo not given)	-1	1	2	-1	-7	-3
COc1ccccc1N1CCN(C(=O)COc2cc(C)cc(C)c2)CC1	0	5	8	1	10	28*
O=C(NCc1ccc(C(=O)N2CCOCC2)cc1)c1cccc(Br)c1	5	-1	9	-4	2	-1
CCOc1ccc(N)cc1OC	24*	5	23	-4	4	-3

Bioassay records deposited in PubChem BioAssay by The Scripps Research Institute Molecular Screening Center.
